Results published in ChEMBL document CHEMBL1671794, “Synthesis and SAR studies on azetidine-containing dipeptides as HCMV inhibitors” (Bioorg Med Chem, 2011).
Calls of active or inactive are those of the source. The rule behind the calls is not given here.

Assays:
Human betaherpesvirus 5 = assay: Antiviral activity against human cytomegalovirus infected in HELF assessed as decrease in plaque formation after 7 days by microscopy; assay type: functional, organism-based; conditions: Human betaherpesvirus 5, HELF, 168 h
In short: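 Confluent HEL fibroblasts were infected with HCMV Davis strain at 100 PFU per well. After 2 h, residual virus was removed and compound-containing medium was added in duplicate. Cells were incubated for 7 days at 37 °C, then ethanol-fixed and Giemsa-stained, and cytopathogenicity was scored microscopically.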

[1] = Cytotoxicity against HELF cells assessed as after 3 days by Coulter counting analysis; assay type: cell-based; conditions: human; for MCC at 72 h / CC50 at 72 h: HELF cells; for CC50: helf, 72 h
In short: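 HEL cells were seeded at 5 × 10^3 cells/well and allowed to grow for 24 h before compound dilutions were added. After 3 days at 37 °C, cells were counted with a Coulter Counter.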

Human alphaherpesvirus 3 [2] = assay: Antiviral activity against Thymidine kinase-positive Varicella-zoster virus Oka infected in HELF assessed as virus-induced cytopathogenicity after 5 days by microscopy; assay type: functional; conditions: Human alphaherpesvirus 3, strain Oka vaccine, 120 h
Human alphaherpesvirus 3 [3] = assay: Antiviral activity against Thymidine kinase-deficient Varicella-zoster virus 07-1 infected in HELF assessed as virus-induced cytopathogenicity after 5 days by microscopy; assay type: functional, organism-based; conditions: Human alphaherpesvirus 3, 07-1, HELF, 120 h
Human respirovirus 3 = assay: Antiviral activity against parainfluenza-3 infected in african green monkey Vero cells assessed as virus-induced cytopathogenicity at 20 to 100 uM after 4 days by microscopy; assay type: functional, organism-based
In short: (§1)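 Confluent cell monolayers were inoculated with 100 CCID50 of virus. After 1 h of adsorption, residual virus was removed and cultures were incubated with fivefold serial compound dilutions. Cytopathicity was scored microscopically once it was complete in the untreated infected controls.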

[4] = tested on: Mammalian orthoreovirus 1; assay: Antiviral activity against reovirus-1 infected in african green monkey Vero cells assessed as virus-induced cytopathogenicity at 20 to 100 uM after 4 days by microscopy; assay type: functional, organism-based; in short: as §1
Sindbis virus = assay: Antiviral activity against Sindbis virus infected in african green monkey Vero cells assessed as virus-induced cytopathogenicity at 20 to 100 uM after 4 days by microscopy; assay type: functional, organism-based; in short: as §1
Coxsackievirus B4 = assay: Antiviral activity against coxsackievirus B4 infected in african green monkey Vero cells assessed as virus-induced cytopathogenicity at 20 to 100 uM after 4 days by microscopy; assay type: functional, organism-based; in short: as §1
Human alphaherpesvirus 1 = assay: Antiviral activity against Human herpesvirus 1 strain KOS infected in HELF assessed as virus-induced cytopathogenicity at 20 to 100 uM after 4 days by microscopy; assay type: functional, organism-based; in short: as §1
Human alphaherpesvirus 2 = assay: Antiviral activity against Human herpesvirus 2 strain G infected in HELF assessed as virus-induced cytopathogenicity at 20 to 100 uM after 4 days by microscopy; assay type: functional, organism-based; in short: as §1
[5] = tested on: Vesicular stomatitis virus; assay: Antiviral activity against Vesicular stomatitis virus infected in HELF assessed as virus-induced cytopathogenicity at 20 to 100 uM after 4 days by microscopy; assay type: functional, organism-based
In short: (§2)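 Near-confluent MDCK (influenza) or confluent HEL monolayers were inoculated with 100 CCID50 of virus. After 1-h adsorption, residual virus was removed, and cells were incubated with fivefold serial dilutions of compound. Cytopathicity was scored microscopically once untreated infected controls reached complete CPE. Minimal cytotoxic concentration was read as microscopically visible alteration of cell morphology.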

Feline coronavirus = assay: Antiviral activity against Feline coronavirus infected in CrFK assessed as virus-induced cytopathogenicity at 20 to 100 uM after 4 days by microscopy; assay type: functional, organism-based; in short: as §1
Influenza A virus [6] = assay: Antiviral activity against Influenza A virus infected in MDCK assessed as virus-induced cytopathogenicity at 20 to 100 uM after 4 days by microscopy; assay type: functional, organism-based; in short: as §2
Influenza A virus [7] = assay: Antiviral activity against Influenza A virus H3N2 infected in MDCK assessed as virus-induced cytopathogenicity at 20 to 100 uM after 4 days by microscopy; assay type: functional, organism-based; in short: as §2
Influenza A virus [8] = assay: Antiviral activity against Influenza A virus H1N1 infected in MDCK assessed as virus-induced cytopathogenicity at 20 to 100 uM after 4 days by microscopy; assay type: functional, organism-based; in short: as §2

SMILES	EC50 (Human betaherpesvirus 5)	MCC at 72 h [1]	CC50 [1]	further results
C[C@H](NC(=O)[C@@]1(Cc2ccccc2)CCN1C(=O)OCc1ccccc1)C(=O)NCc1ccccc1 (racemic)	> 4 µM	≥ 20 µM	42 µM	
C[C@H](NC(=O)[C@]1(Cc2ccccc2)CCN1C(=O)Oc1ccccc1)C(N)=O	> 20 µM	> 100 µM	> 100 µM	IC50 (Human alphaherpesvirus 3 [2]): 69 µM; IC50 (Human alphaherpesvirus 3 [3]): 858 µM
Nc1nc2c(ncn2COCCO)c(=O)[nH]1 [ACYCLOVIR]		> 1780 µM	> 1780 µM	
CC(C)C[C@H](NC(=O)[C@@]1(Cc2ccccc2)CCN1C(=O)OCc1ccccc1)C(N)=O	45 µM	> 100 µM	66 µM	
Nc1nc(O)c2ncn(COC(CO)CO)c2n1 [GANCICLOVIR]	7 µM	≥ 1580 µM	580 µM	
NC(=O)[C@H](Cc1ccccc1)NC(=O)[C@@]1(Cc2ccccc2)CCN1C(=O)OCc1ccccc1	> 20 µM	100 µM	37 µM	
CC(C)CNC(=O)[C@H](C)NC(=O)[C@@]1(Cc2ccccc2)CCN1C(=O)OCc1ccccc1	> 100 µM	> 100 µM		
NC(=O)[C@H](Cc1ccccc1)NC(=O)[C@]1(Cc2ccccc2)CCN1C(=O)OCc1ccccc1	> 20 µM	100 µM	33 µM	
NC(=O)[C@H](CCC(=O)O)NC(=O)C1(Cc2ccccc2)CCN1C(=O)OCc1ccccc1 (mixture of isomers)	> 100 µM	> 100 µM	> 100 µM	
C[C@H](NC(=O)[C@@]1(Cc2ccccc2)CCN1C(=O)OCc1ccccc1)C(=O)NC1CCCCC1	> 20 µM	100 µM	46 µM	
C[C@H](NC(=O)[C@]1(Cc2ccccc2)CCN1C(=O)N[C@@H](C)c1ccccc1)C(N)=O	> 100 µM	> 100 µM	> 100 µM	
C[C@H](NC(=O)[C@H](Cc1ccccc1)NC(=O)OCc1ccccc1)C(=O)NC(C)(C)C	> 100 µM	> 100 µM	> 100 µM	
C[C@H](NC(=O)[C@@]1(Cc2ccccc2)CCN1C(=O)OCc1ccccc1)C(=O)N(C)C	> 100 µM	> 100 µM		
C[C@H](NC(=O)[C@]1(Cc2ccccc2)CCN1C(=O)CCc1ccccc1)C(N)=O	> 100 µM	100 µM		CC50 at 72 h [1]: > 100 µM
CC(C)[C@H](NC(=O)[C@]1(Cc2ccccc2)CCN1C(=O)OCc1ccccc1)C(N)=O		> 100 µM	100 µM	
C[C@@H](NC(=O)[C@]1(Cc2ccccc2)CCN1C(=O)OCc1ccccc1)C(N)=O	63 µM	> 100 µM	36 µM	
CC(C)[C@H](NC(=O)[C@@]1(Cc2ccccc2)CCN1C(=O)OCc1ccccc1)C(N)=O	> 100 µM	> 100 µM	85 µM	

SMILES	EC50 (Human betaherpesvirus 5)	MCC at 72 h [1]	CC50 [1]	further results
C[C@H](NC(=O)[C@H](Cc1ccccc1)NC(=O)OCc1ccccc1)C(N)=O	> 100 µM	> 100 µM	> 100 µM	
C[C@H](NC(=O)[C@@]1(Cc2ccccc2)CCN1C(=O)OCc1ccccc1)C(=O)NC(C)(C)C (mixture of isomers)	49 µM	> 100 µM	> 100 µM	IC50 (Human alphaherpesvirus 3 [2]): 63 µM; IC50 (Human alphaherpesvirus 3 [3]): 60 µM
C[C@H](NC(=O)[C@]1(Cc2ccccc2)CCN1C(=O)OCc1ccc([N+](=O)[O-])cc1)C(N)=O	> 20 µM	100 µM		CC50 at 72 h [1]: > 100 µM; IC50 (Human alphaherpesvirus 3 [2]): > 100 µM; IC50 (Human alphaherpesvirus 3 [3]): 67 µM
C[C@H](NC(=O)[C@]1(Cc2ccccc2)CCN1C(=O)OCc1ccccc1)C(=O)NCc1ccccc1	> 20 µM	100 µM		
C[C@@H](NC(=O)[C@@]1(Cc2ccccc2)CCN1C(=O)OCc1ccccc1)C(N)=O	> 100 µM	> 100 µM	> 100 µM	
NCCCC[C@H](NC(=O)C1(Cc2ccccc2)CCN1C(=O)OCc1ccccc1)C(N)=O (mixture of isomers)	> 100 µM	> 100 µM	> 100 µM	
C[C@H](NC(=O)[C@]1(Cc2ccccc2)CCN1C(=O)OCc1ccccc1)C(N)=O	32 µM	> 50 µM	50 µM	
C[C@H](NC(=O)[C@]1(Cc2ccccc2)CCN1S(=O)(=O)c1ccc2ccccc2c1)C(N)=O	> 100 µM	> 100 µM	> 100 µM	IC50 (Human alphaherpesvirus 3 [2]): > 100 µM; IC50 (Human alphaherpesvirus 3 [3]): 76.5 µM
C[C@H](NC(=O)[C@]1(Cc2ccccc2)CCN1C(=O)OCC1c2ccccc2-c2ccccc21)C(N)=O	> 4 µM	20 µM	14 µM	Activity (Human respirovirus 3): inactive; Activity [4]: inactive; Activity (Sindbis virus): inactive; Activity (Coxsackievirus B4): inactive; Activity (Human alphaherpesvirus 1): inactive; Activity (Human alphaherpesvirus 2): inactive; Activity [5]: inactive; Activity (Feline coronavirus): inactive; Activity (Influenza A virus [6]): inactive; Activity (Influenza A virus [7]): inactive; Activity (Influenza A virus [8]): inactive
CC(C)CNC(=O)[C@H](C)NC(=O)[C@]1(Cc2ccccc2)CCN1C(=O)OCc1ccccc1	63 µM	> 100 µM	> 100 µM	IC50 (Human alphaherpesvirus 3 [2]): > 100 µM; IC50 (Human alphaherpesvirus 3 [3]): 64.8 µM
C[C@H](NC(=O)[C@]1(Cc2ccccc2)CCN1C(=O)Oc1cccc2ccccc12)C(N)=O	45 µM	> 100 µM	> 100 µM	IC50 (Human alphaherpesvirus 3 [2]): 47.7 µM; IC50 (Human alphaherpesvirus 3 [3]): 47.7 µM
C[C@H](NC(=O)[C@]1(Cc2ccccc2)CCN1C(=O)OCc1ccccc1Cl)C(N)=O	> 20 µM	> 100 µM	> 100 µM	
C[C@H](NC(=O)[C@]1(Cc2ccccc2)CCN1C(=O)OCc1ccccc1)C(=O)NC(C)(C)C	45 µM	> 100 µM		IC50 (Human alphaherpesvirus 3 [3]): 62.5 µM
CC(C)C[C@H](NC(=O)[C@]1(Cc2ccccc2)CCN1C(=O)OCc1ccccc1)C(N)=O	> 20 µM	100 µM	50 µM	
C[C@H](NC(=O)[C@]1(Cc2ccccc2)CCN1C(=O)OCc1ccccc1)C(=O)N(C)C	> 100 µM	> 100 µM	> 100 µM	
C[C@H](NC(=O)[C@]1(Cc2ccccc2)CCN1C(=O)NCc1ccccc1)C(N)=O	> 100 µM	> 100 µM	> 100 µM	
C[C@H](NC(=O)[C@]1(Cc2ccccc2)CCN1C(=O)OCc1ccccc1)C(=O)NC1CCCCC1	> 100 µM	> 100 µM	> 100 µM	
